Data taken from ChEMBL document CHEMBL1765047, “Synthesis and in vivo evaluation of (S)-6-(4-fluorophenoxy)-3-((1-[11C]methylpiperidin-3-yl)methyl)-2-o-tolylquinazolin-4(3H)-one, a potential PET tracer for growth hormone secretagogue receptor (GHSR)” (Bioorg Med Chem, 2011).
Active and inactive are the calls of the source. The calls are words filed in the database; no cut-off is given here.

Experiments:
[1] = target: Growth hormone secretagogue receptor type 1 (Homo sapiens, UniProt Q92847); assay: Inhibition of [125I]Ghrelin binding to human Ghrelin receptor expressed in CHO-K1 cells after 60 mins by liquid scintillation spectrometry; format: cell-based
Chain of Growth hormone secretagogue receptor type 1 (Q92847 whole entry): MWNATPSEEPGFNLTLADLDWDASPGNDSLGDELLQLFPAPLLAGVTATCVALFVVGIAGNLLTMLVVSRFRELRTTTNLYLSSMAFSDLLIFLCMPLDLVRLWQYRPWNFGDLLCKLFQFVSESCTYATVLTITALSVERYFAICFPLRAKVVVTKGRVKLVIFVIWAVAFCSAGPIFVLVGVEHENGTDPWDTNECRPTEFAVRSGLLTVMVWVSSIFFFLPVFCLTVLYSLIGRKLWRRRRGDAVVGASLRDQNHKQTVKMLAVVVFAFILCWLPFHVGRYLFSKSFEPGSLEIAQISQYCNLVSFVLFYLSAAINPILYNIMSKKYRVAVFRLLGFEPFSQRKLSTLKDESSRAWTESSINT
Procedure, shortened: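 Membranes from CHO-K1 cells stably expressing human GHSR, prepared in modified HEPES pH 7.4. 0.25 mg membrane incubated with 0.03 nM [125I]human ghrelin for 60 min at 25°C; nonspecific binding with […]. Filter-bound radioactivity counted by liquid scintillation. Duplicates at multiple concentrations; one-site competition fit for IC50, Ki by Cheng-Prusoff.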

[2] = target: Growth hormone secretagogue receptor type 1 (Mus musculus) (UniProt Q99P50); assay: Binding affinity to mouse Ghrelin receptor in mouse hypothalamus after 90 mins in presence of receptor antagonist (S)-6-(4-Fluorophenoxy)-3-(piperidin-3-ylmethyl)-2-o-tolylquinazolin-4(3H)-one; details: tested as the 11C-labelled form
Chain of Growth hormone secretagogue receptor type 1 (Mus musculus) (Q99P50 whole entry, looked up): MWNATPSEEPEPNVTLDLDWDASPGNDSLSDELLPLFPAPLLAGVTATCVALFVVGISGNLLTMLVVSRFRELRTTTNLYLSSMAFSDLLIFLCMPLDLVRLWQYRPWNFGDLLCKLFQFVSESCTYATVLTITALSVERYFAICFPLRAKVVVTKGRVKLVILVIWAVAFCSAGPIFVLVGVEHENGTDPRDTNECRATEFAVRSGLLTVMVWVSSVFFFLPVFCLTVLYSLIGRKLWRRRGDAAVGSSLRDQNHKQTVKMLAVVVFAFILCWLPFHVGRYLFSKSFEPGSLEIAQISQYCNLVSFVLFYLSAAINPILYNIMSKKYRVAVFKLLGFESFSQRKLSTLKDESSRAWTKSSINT

Ki [1]: 22 nM
Activity [2]: Active
SMILES: Cc1ccccc1-c1nc2ccc(Oc3ccc(F)cc3)cc2c(=O)n1C[C@H]1CCCN(C)C1
